# A selection: hits, their analogues and other compounds. The true share with any hit is near 1.9%.
# TbHK1 inh: blocks Trypanosoma brucei hexokinase 1 activity; 220,000 compounds, 0.11% hits; inhibition, % at 10 µM; recombinant TbHK1, G6PDH-coupled NADH A340;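 active = inhibition of 50% or more in the single-dose primary screen; inactive = inhibition below 50%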
# RanGTP-Imp inh: disruptors of Ran-importin-beta complex formation – biochemical, FRET, CFP-Ran, YFP-importin-beta, homogeneous, primary screen | 300,000 compounds, 1.1% hits | cell-free CFP-Ran/YFP-importin-beta FRET ratio | inhibition, % (test concentration not listed);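 active = more than half of the replicate wells show a fall in the fluorescence ratio signal beyond about 16%, limit read from the data, passing the limit was not always enough; inconclusive = exactly half of the replicate wells pass the set limit; inactive = fewer than half of replicates pass the limit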;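 also: 0% = DMSO wells and 100% = Ran loaded with GDP instead of GTP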
# Runt-CBFb FRET: inhibitors of human RUNX1 Runt domain binding to CBFb; Q01196+Q13951; inhibition, % at 20 µM; 220,000 compounds, 0.46% hits; AID 1496; Cerulean-Runt/Venus-CBFb FRET ratio 530/480, 1 h;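 active = inhibition over about 50% at 20 µM in the single-dose screen, limit read from the data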;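 also: 0% = DMSO wells and 100% = excess unlabeled CBFb competitor control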
#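 Buffer or medium: Tris pH 7.5 buffer with BSA. Assay system: Cerulean-labeled Runt domain protein. Amount: each fluorescent fusion protein 100 nM. Read-out basis: loss of energy transfer signal. Incubation: 1 h compound exposure, room temperature. Probe or stimulus: Venus-CBFb binding partner, 100 nM. Detection: FRET, excitation 422 nm, emission at 530 and 480 nm.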
# Hck-Nef inh: inhibitors of human Hck kinase activated by Nef; inhibition, % at 20 µM; 220,000 compounds, 0.68% hits; Recombinant Hck-YEEI plus Nef, Z-Lyte FRET kinase assay; P08631; AID 463187;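 active = Hck-Nef kinase inhibition above about 50%, limit read from the data; inactive = inhibition below that limit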;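 also: 0% = DMSO with Hck plus Nef and 100% = Hck alone without Nef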
# Target sequence (P08631 whole entry, looked up): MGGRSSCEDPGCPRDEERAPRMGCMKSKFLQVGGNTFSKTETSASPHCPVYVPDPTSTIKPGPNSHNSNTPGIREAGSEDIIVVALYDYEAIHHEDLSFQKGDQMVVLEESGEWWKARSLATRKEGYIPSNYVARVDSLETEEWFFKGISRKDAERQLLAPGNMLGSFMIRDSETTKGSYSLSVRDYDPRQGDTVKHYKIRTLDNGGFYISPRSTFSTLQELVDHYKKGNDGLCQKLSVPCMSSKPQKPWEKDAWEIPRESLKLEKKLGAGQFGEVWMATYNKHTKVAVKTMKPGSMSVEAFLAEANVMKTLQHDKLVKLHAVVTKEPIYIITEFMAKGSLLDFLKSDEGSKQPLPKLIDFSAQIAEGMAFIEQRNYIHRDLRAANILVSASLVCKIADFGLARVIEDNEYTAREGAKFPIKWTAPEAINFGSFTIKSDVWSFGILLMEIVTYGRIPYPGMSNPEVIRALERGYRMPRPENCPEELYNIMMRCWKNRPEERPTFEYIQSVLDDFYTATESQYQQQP
# Runt-SMMHC FRET: Runt domain-CBFb-SMMHC interaction inhibition. Q01196+Q13951. Cerulean-Runt/Venus-CBFb-SMMHC FRET ratio 530/480, 1 h. inhibition, % at 20 µM. 220,000 compounds, 0.74% hits. AID 1434;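 active = mean inhibition across duplicate retests at 20 µM reaching about 50%, limit read from the data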;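 also: 0% = DMSO wells and 100% = wells with excess untagged CBFb-SMMHC; inhibitors lower the FRET ratio by blocking Runt binding to CBFb-SMMHC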
# YIC counter: counter-screen YIC FRET for RanGTP-importin-beta inhibitors | Purified YIC probe, intramolecular FRET ratio YFP/CFP | shares compounds with RanGTP-Imp inh | IC50, µM | AID 435026 | 1,000 compounds, 40% hits;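 active = fitted half-maximal inhibitory concentration no more than tenfold above the top dose tested; inconclusive = flat fit with 30 to 70% activity, or poor fit; inactive = half-maximal concentration beyond tenfold above the top dose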
# Starred values were filed as active, the others as inactive; ? = inconclusive; . = no result given.
SMILES,TbHK1 inh,RanGTP-Imp inh,Runt-CBFb FRET,Hck-Nef inh,Runt-SMMHC FRET,YIC counter
Nc1ccc(-n2c(N)c(C(=O)NCc3ccc4c(c3)OCO4)c3nc4ccccc4nc32)cc1,-21.1,0.9,.,7.5,.,.
COc1ccc(C2CC(c3ccc(Cl)cc3Cl)n3nc(N)nc3N2)cc1 (stereo not drawn),-3.8,4.3,.,7.2,-7.4,.
COC(=O)CNC(=O)COC(=O)/C=C/c1cccs1,-34.2,0.6,1.2,6.9,-5.8,.
CSc1ccc(/C=C(/Sc2nnc(-c3ccccc3)o2)C(=O)O)cc1,-9.1,25.0*,-1.1,22.5,-5.8,41*
Cc1ccc(S(=O)(=O)Nc2nc3ccccc3nc2NCc2ccco2)cc1,-10.7,20.5*,11.5,1.6,36.3,12.9*
CCc1nnc(NC(=O)CSc2nc3ccccc3s2)s1,5.3,-0.9,-0.6,1.4,-51.7,.
Cc1ccc(C)c2nc(N3CCCC3)c(C#N)cc12,0.2,50.7*,67.2*,6.3,94.1*,1.21*
COc1cccc(-c2coc3c(C)c4oc(=O)c(CCC(=O)O)c(C)c4cc23)c1,.,-0.8,.,.,.,.
CC(C)Sc1nc(N2CCOCC2)c2c3c(sc2n1)COC(C)(C)C3,-8.9,23.0*,-2.1,-1.2,-0.5,>50
COCCNC(=O)[C@H]1N2C(=O)c3ccccc3C2SC1(C)C (stereo partly drawn),.,7.0,.,.,.,.
O=C(Nc1ccc(Cl)cc1)c1ccc(Br)cc1F,11.2,-1.5,0.3,-21.6,-2.9,.
CCN(C(=O)c1ccc(Cl)cc1[N+](=O)[O-])c1ccccc1C,3.1,19.0*,0.0,24.1,1.6,>50
COC(=O)C1=C(C)NC(C)=C(C(=O)OC)C1C(=O)OC(C)C(=O)c1ccccc1 (stereo not drawn),-9.9,21.5*,0.7,-5.1,-1.9,>50
Cc1ccc(S(=O)(=O)NCCc2cn3nc(C)c(C)nc3n2)cc1C,.,20.3*,.,.,.,25.5*
CCC(c1nnnn1C1CCCC1)N1CCC(C(N)=O)CC1 (stereo not drawn),6.7,16.2*,1.1,15.3,-0.5,>50
Cc1ccc(Cl)cc1N1C(=O)CC(Sc2ncccn2)C1=O (stereo not drawn),.,16.1*,.,.,.,>50
Cc1cc(=O)oc2cc(OC(=O)c3ccccc3)ccc12,-13.3,-0.2,4.5,-34.8,2.5,.
O=C(NCCC(=O)N1CCC2(CC1)NCCc1[nH]cnc12)c1ccc(F)c(F)c1,.,-1.1,.,.,.,.
COCCCn1c(C(=O)NCCC2=CCCCC2)cc2c(=O)n3ccccc3nc21,.,1.6,.,.,.,.
CCN(CC)S(=O)(=O)c1ccc(NC(=O)c2ccc(Sc3nncn3C)c([N+](=O)[O-])c2)cc1,-8.1,23.3*,-3.5,-0.5,1.6,>50
NC(=S)Cc1nc(-c2ccc(Cl)cc2)cs1,3.0,18.1*,0.9,31.4,-9.7,>50
COc1cccc(/C(O)=C2/C(=O)C(=O)N(CCN(C)C)C2c2ccccn2)c1 (stereo not drawn),-16.4,?,-0.6,0.0,-1.9,.
O=C(NC1=NCCS1)c1cc(-c2cccnc2)nc2ccccc12,-17.6,15.4*,-5.1,13.0,-0.9,>50
CCc1cc(=O)oc2c(CNCc3ccc(OC)cc3OC)c(O)c(Cl)cc12,.,33.8*,.,.,.,32.1*
COc1ccc(C2NCCc3c2[nH]c2ccccc32)cc1COc1ccc(F)cc1 (stereo not drawn),28.1,22.2*,-2.5,0.1,-5.0,>50
SMILES,TbHK1 inh,RanGTP-Imp inh,Runt-CBFb FRET,Hck-Nef inh,Runt-SMMHC FRET,YIC counter
CCN1C(=O)/C(=C2\Sc3ccccc3N2CC)OC1=S,-3.6,20.6*,-6.1,6.7,11.5,36.3*
CC1CCN(C(=O)Cn2c(=O)oc3cc(S(=O)(=O)N4CCCCC4)ccc32)CC1,.,-0.4,.,.,.,.
COc1ccccc1C(=O)NC(=S)Nc1ccc(N2CCCC2)cc1,-23.3,19.7*,1.3,2.5,1.7,>50
COC(=O)N(C)C[C@H]1OCc2cn(nn2)CCCC(=O)N([C@@H](C)CO)C[C@H]1C,.,.,.,.,.,>50
COc1ccc(C(=O)NC(=S)Nc2ccc(CN3CCOCC3)cc2)cc1OC,-21.8,?,2.3,18.3,1.9,.
COc1cc(-c2nc3cnccn3c2Nc2ccc(C(C)C)cc2)ccc1O,-10.7,31.5*,1.5,-2.1,11.0,>50
CN(C)S(=O)(=O)c1ccc(-n2cccc2)cc1,-6.5,0.1,-0.9,30.2,-3.8,.
C=CCN1C(=O)/C(=C2/Sc3ccccc3N2CC)SC1=S,.,16.6*,.,.,.,>50

# Source: PubChem
